Laboratory results as given in ChEMBL document CHEMBL3244150, “Semisynthetic cephalosporins. Synthesis and structure-activity relationships of analogues with 7-acyl groups derived from 2-(cyanomethylthio)acetic acid or 2-[(2,2,2-trifluoroethyl)thio]acetic acid and their sulfoxides and sulfones” (1977).
≈ marks a conversion by molar mass, not a printed value. Calls of active or inactive are those of the source. The rule behind the calls is not given here.

Columns and labels:
Staphylococcus aureus = assay: Antibacterial activity against penicillin G-resistant Staphylococcus aureus HH 127 after overnight incubation by twofold agar dilution method; type: functional
How it was run: (§1)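 MIC (ug/ml) determined by twofold agar dilution on Trypticase soy agar buffered to pH 6.0.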

Pseudomonas aeruginosa = assay: Antibacterial activity against Pseudomonas aeruginosa after overnight incubation by twofold agar dilution method; type: functional, organism-based
How it was run: (§2)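 Twofold agar dilution on Trypticase soy agar buffered to pH 6.0. MIC recorded in ug/ml.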

Enterococcus faecalis = assay: Antibacterial activity against Streptococcus faecalis after overnight incubation by twofold agar dilution method; type: functional; how it was run: as §2
Klebsiella aerogenes = assay: Antibacterial activity against Enterobacter aerogenes ATCC 13048 after overnight incubation by twofold agar dilution method; type: functional; how it was run: as §2
Escherichia coli [1] = assay: Antibacterial activity against Escherichia coli 12140 infected in sc dosed mouse assessed as mouse survival after 3 days; type: functional; settings: Escherichia coli, 12140, sc, 72 h; read-out: PD50
How it was run: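 Mice infected ip with approximately 2 X 10 organisms per mouse of E. coli 12140 culture diluted in 5% hog gastric mucin (uniformly lethal). Fourfold dilutions dosed sc in equally divided portions at 1 and 5 h postinfection; five groups of ten mice each. Survivors observed for 3 days. PD50 = total dose (mg/kg) protecting 50% of mice, calculated by Litchfield and Wilcoxon method.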

Shigella flexneri = assay: Antibacterial activity against Shigella paradysenteriae HH 117 after overnight incubation by twofold agar dilution method; type: functional; how it was run: as §1
Escherichia coli [2] = assay: Antibacterial activity against Escherichia coli 12140 after overnight incubation by twofold agar dilution method; type: functional; how it was run: as §2
Salmonella paratyphi = assay: Antibacterial activity against Salmonella paratyphi ATCC 12176 after overnight incubation by twofold agar dilution method; type: functional, Salmonella enterica subsp. enterica serovar Paratyphi A; settings: Salmonella enterica; how it was run: as §1
Klebsiella pneumoniae = assay: Antibacterial activity against Klebsiella pneumoniae 4200 after overnight incubation by twofold agar dilution method; type: functional; how it was run: as §2

Row | Structure (SMILES) | MIC (Staphylococcus aureus) | Activity (Pseudomonas aeruginosa) | MIC (Enterococcus faecalis) | MIC (Klebsiella aerogenes) | ED50 (Escherichia coli [1]) | MIC (Shigella flexneri) | MIC (Escherichia coli [2]) | MIC (Salmonella paratyphi) | MIC (Klebsiella pneumoniae)
1 | Cn1nnnc1SCC1=C(C(=O)[O-])N2C(=O)[C@@H](NC(=O)C[S+]([O-])CC#N)[C@H]2SC1.[Na+] (stereo not given in full) | 1.6 µg/mL | inactive | > 13 µg/mL | 12.5 µg/mL | 10 mg/kg | 1.6 µg/mL | 1.6 µg/mL | 0.8 µg/mL | 1.6 µg/mL
2 | Cc1nnc(SCC2=C(C(=O)[O-])N3C(=O)[C@@H](NC(=O)CSCC(F)(F)F)[C@H]3SC2)s1.[Na+] | 0.2 µg/mL | inactive | > 13 µg/mL | 25 µg/mL | 33 mg/kg | 1.6 µg/mL | 6.3 µg/mL | 6.3 µg/mL | 6.3 µg/mL
3 | CC(=O)OCC1=C(C(=O)O)N2C(=O)[C@@H](NC(=O)CS(=O)(=O)CC#N)[C@H]2SC1 | 1.6 µg/mL (≈ 3.83 µM) | inactive | > 13 µg/mL | 50 µg/mL (≈ 120 µM) | 35 mg/kg | 6.3 µg/mL (≈ 15.1 µM) | 6.3 µg/mL (≈ 15.1 µM) | 3.1 µg/mL (≈ 7.43 µM) | 25 µg/mL (≈ 59.9 µM)
4 | CC(=O)OCC1=C(C(=O)O)N2C(=O)[C@@H](NC(=O)Cc3cccs3)[C@H]2SC1 [CEPHALOTHIN] | 0.2 µg/mL (≈ 0.504 µM) | inactive | > 13 µg/mL | 50 µg/mL (≈ 126 µM) | 50 mg/kg | 6.3 µg/mL (≈ 15.9 µM) | 3.1 µg/mL (≈ 7.82 µM) | 1.6 µg/mL (≈ 4.04 µM) | 3.1 µg/mL (≈ 7.82 µM)
5 | Cn1nnnc1SCC1=C(C(=O)[O-])N2C(=O)[C@@H](NC(=O)C[S+]([O-])CC(F)(F)F)[C@H]2SC1.[Na+] (stereo not given in full) | 1.6 µg/mL | inactive | > 13 µg/mL | 6.3 µg/mL | 1.5 mg/kg | 0.4 µg/mL | 0.8 µg/mL | 1.6 µg/mL | 0.4 µg/mL
6 | CC(=O)OCC1=C(C(=O)[O-])N2C(=O)[C@@H](NC(=O)C[S+]([O-])CC#N)[C@H]2SC1.[Na+] (stereo not given in full) | 1.6 µg/mL | inactive | > 13 µg/mL | 25 µg/mL | 21 mg/kg | 6.3 µg/mL | 12.5 µg/mL | 3.1 µg/mL | 6.3 µg/mL
7 | Cc1nnc(SCC2=C(C(=O)[O-])N3C(=O)[C@@H](NC(=O)CSCC#N)[C@H]3SC2)s1.[Na+] | 0.2 µg/mL | inactive | > 13 µg/mL | > 200 µg/mL | 14 mg/kg | 1.6 µg/mL | 1.6 µg/mL | 1.6 µg/mL | 1.6 µg/mL
8 | Cc1nnc(SCC2=C(C(=O)O)N3C(=O)[C@@H](NC(=O)Cn4cnnn4)[C@H]3SC2)s1 [CEFAZOLIN] | 0.4 µg/mL (≈ 0.88 µM) | inactive | > 13 µg/mL | 1.6 µg/mL (≈ 3.52 µM) | 6 mg/kg | 0.4 µg/mL (≈ 0.88 µM) | 0.8 µg/mL (≈ 1.76 µM) | 0.8 µg/mL (≈ 1.76 µM) | 0.8 µg/mL (≈ 1.76 µM)
9 | CC(=O)OCC1=C(C(=O)[O-])N2C(=O)[C@@H](NC(=O)CSCC(F)(F)F)[C@H]2SC1.[Na+] | 0.4 µg/mL | inactive | > 13 µg/mL | 50 µg/mL | 184 mg/kg | 6.3 µg/mL | 6.3 µg/mL | 6.3 µg/mL | 3.1 µg/mL
10 | Cc1nnc(SCC2=C(C(=O)[O-])N3C(=O)[C@@H](NC(=O)CS(=O)(=O)CC(F)(F)F)[C@H]3SC2)s1.[Na+] | 1.6 µg/mL | inactive | > 13 µg/mL | 12.5 µg/mL | 35 mg/kg | 6.3 µg/mL | 6.3 µg/mL | 6.3 µg/mL | 6.3 µg/mL
11 | Cc1nnc(SCC2=C(C(=O)[O-])N3C(=O)[C@@H](NC(=O)C[S+]([O-])CC(F)(F)F)[C@H]3SC2)s1.[Na+] (stereo not given in full) | 0.8 µg/mL | inactive | > 13 µg/mL | 6.3 µg/mL | 6 mg/kg | 0.8 µg/mL | 3.1 µg/mL | 1.6 µg/mL | 3.1 µg/mL
12 | Cc1nnc(SCC2=C(C(=O)O)N3C(=O)[C@@H](NC(=O)CS(=O)(=O)CC#N)[C@H]3SC2)s1 | 1.6 µg/mL (≈ 3.27 µM) | inactive | > 13 µg/mL | 12.5 µg/mL (≈ 25.5 µM) | 15 mg/kg | 3.1 µg/mL (≈ 6.33 µM) | 6.3 µg/mL (≈ 12.9 µM) | 6.3 µg/mL (≈ 12.9 µM) | 6.3 µg/mL (≈ 12.9 µM)
13 | Cn1nnnc1SCC1=C(C(=O)[O-])N2C(=O)[C@@H](NC(=O)CSCC(F)(F)F)[C@H]2SC1.[Na+] | 0.2 µg/mL | inactive | > 13 µg/mL | 6.3 µg/mL | 11 mg/kg | 0.4 µg/mL | 1.6 µg/mL | 0.8 µg/mL | 3.1 µg/mL
14 | CC(=O)OCC1=C(C(=O)O)N2C(=O)[C@@H](NC(=O)CC#N)[C@H]2SC1 [CEPHACETRILE] | 0.4 µg/mL (≈ 1.18 µM) | inactive | > 13 µg/mL | 6.3 µg/mL (≈ 18.6 µM) | 25 mg/kg | 3.1 µg/mL (≈ 9.14 µM) | 6.3 µg/mL (≈ 18.6 µM) | 3.1 µg/mL (≈ 9.14 µM) | 3.1 µg/mL (≈ 9.14 µM)
15 | Cn1nnnc1SCC1=C(C(=O)[O-])N2C(=O)[C@@H](NC(=O)CSCC#N)[C@H]2SC1.[Na+] | 0.4 µg/mL | inactive | > 13 µg/mL | 12.5 µg/mL | 11 mg/kg | 0.8 µg/mL | 0.8 µg/mL | 0.4 µg/mL | 1.6 µg/mL
16 | CC(=O)OCC1=C(C(=O)[O-])N2C(=O)[C@@H](NC(=O)CS(=O)(=O)CC(F)(F)F)[C@H]2SC1.[Na+] | 3.1 µg/mL | inactive | > 13 µg/mL | 50 µg/mL | 100 mg/kg | 12.5 µg/mL | 25 µg/mL | 3.1 µg/mL | 6.3 µg/mL
17 | Cc1nnc(SCC2=C(C(=O)[O-])N3C(=O)[C@@H](NC(=O)C[S+]([O-])CC#N)[C@H]3SC2)s1.[Na+] (stereo not given in full) | 0.8 µg/mL | inactive | > 13 µg/mL | 6.3 µg/mL | 22 mg/kg | 0.8 µg/mL | 3.1 µg/mL | 0.8 µg/mL | 1.6 µg/mL
18 | CC(=O)OCC1=C(C(=O)[O-])N2C(=O)[C@@H](NC(=O)CSCC#N)[C@H]2SC1.[Na+] | 0.2 µg/mL | inactive | > 13 µg/mL | > 200 µg/mL | > 200 mg/kg | 6.3 µg/mL | 6.3 µg/mL | 1.6 µg/mL | 1.6 µg/mL
19 | Cn1nnnc1SCC1=C(C(=O)O)N2C(=O)[C@@H](NC(=O)CSC(F)(F)F)[C@H]2SC1 [CEFAZAFLUR] | 0.4 µg/mL (≈ 0.85 µM) | inactive | > 13 µg/mL | 1.6 µg/mL (≈ 3.4 µM) | 2 mg/kg | 0.2 µg/mL (≈ 0.425 µM) | 0.4 µg/mL (≈ 0.85 µM) | 0.4 µg/mL (≈ 0.85 µM) | 0.8 µg/mL (≈ 1.7 µM)
20 | CC(=O)OCC1=C(C(=O)[O-])N2C(=O)[C@@H](NC(=O)C[S+]([O-])CC(F)(F)F)[C@H]2SC1.[Na+] (stereo not given in full) | 0.8 µg/mL | inactive | > 13 µg/mL | 6.3 µg/mL | 25 mg/kg | 3.1 µg/mL | 6.3 µg/mL | 1.6 µg/mL | 3.1 µg/mL
